Test results from ChEMBL document CHEMBL4390700, “Design, synthesis and antitumour and anti-angiogenesis evaluation of 22 moscatilin derivatives” (Bioorg Med Chem, 2019).
The source made the active and inactive calls. The calls are words filed in the database; no cut-off is given here.

Legend:
Danio rerio = organism: Danio rerio; assay: Anti-angiogenic activity in zebrafish-guided angiogenesis model assessed as reduction in inter-segmental blood vessels measured at 72 hpf by fluorescence microscopy; assay type: functional
Summary of the method: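 Tg(fli-1:EGFP) zebrafish embryos, dechorionated at 24 hpf, 20 per group, kept in embryo water containing compound at 28.5 °C for a further 48 h. All compounds screened first at 50 μM; active ones titrated for minimum effective dose. At 72 hpf embryos anesthetized in 0.016% tricaine and intersegmental vessels imaged by fluorescence microscopy. SU5416 positive control.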

HepG2 = assay: Antiproliferative activity against human HepG2 cells incubated for 72 hrs by MTT assay; assay type: functional, cell-based; conditions: HepG2, 72 h
Summary of the method: (§1)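 5×10³ cells per well preincubated 12 h at 37 °C, 5% CO₂. Medium replaced with fresh medium containing compound at various concentrations, DMSO ≤0.1%, for 72 h at 37 °C. MTT 0.5 mg/mL final added for 2 h; formazan dissolved in DMSO, A570 read; viability expressed relative to untreated cells.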

HCT-116 [1] = assay: Induction of morphological changes in human HCT116 cells assessed as induction of tensile deformation at 1 to 10 uM incubated for 48 hrs by Hoechst 33342 staining based fluorescence microscopy; assay type: functional, cell-based
HCT-116 [2] = assay: Induction of apoptosis in human HCT116 cells assessed as late apoptotic cells level at 10 uM incubated for 48 hrs by Annexin V-FITC and propidium iodide staining based flow cytometry; assay type: functional
Summary of the method: (§2)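 2×10⁵ cells per well, adhered overnight, then exposed 48 h to compound at 1, 5 or 10 μM. Annexin V-FITC/PI double staining, read by flow cytometry. Annexin V+/PI− counted as early apoptotic, Annexin V+/PI+ as late. Gambogic acid 1 μM comparator.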

HCT-116 [3] = assay: Induction of apoptosis in human HCT116 cells assessed as late apoptotic cells level at 5 uM incubated for 48 hrs by Annexin V-FITC and propidium iodide staining based flow cytometry; assay type: functional; summary of the method: as §2
HCT-116 [4] = assay: Induction of cell cycle arrest in human HCT116 cells assessed reduction in accumulation at G1 phase at 5 to 10 uM incubated for 48 hrs by propidium iodide staining based flow cytometry; assay type: functional
Summary of the method: (§3)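 2×10⁵ cells per well, adhered overnight, then treated 48 h at 5 or 10 μM. Cells fixed in cold 70% ethanol overnight, RNase A treated 30 min at 37 °C, PI stained 15 min at 4 °C. DNA content measured by flow cytometry; phase distribution compared with untreated control.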

HCT-116 [5] = assay: Induction of apoptosis in human HCT116 cells assessed as late apoptotic cells level at 1 uM incubated for 48 hrs by Annexin V-FITC and propidium iodide staining based flow cytometry; assay type: functional
Summary of the method: (§4)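 HCT116 seeded 2 × 10⁵ cells/well, adhered overnight, then exposed to compound for 48 h. Annexin V-FITC/PI double staining, read by flow cytometry. Early apoptotic cells counted as Annexin V+/PI− (lower right quadrant), late apoptotic as Annexin V+/PI+ (upper right). Culture at 37 °C, 5% CO₂, medium with 10% FBS and penicillin/streptomycin, DMSO ≤0.1%.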

HCT-116 [6] = assay: Induction of cell cycle arrest in human HCT116 cells assessed accumulation at G2/M phase at 5 uM incubated for 48 hrs by propidium iodide staining based flow cytometry (reference value: 11.88%); assay type: functional; summary of the method: as §3
HCT-116 [7] = assay: Induction of apoptosis in human HCT116 cells assessed as early apoptotic cells level at 10 uM incubated for 48 hrs by Annexin V-FITC and propidium iodide staining based flow cytometry; assay type: functional; summary of the method: as §2
HCT-116 [8] = assay: Induction of apoptosis in human HCT116 cells assessed as early apoptotic cells level at 1 uM incubated for 48 hrs by Annexin V-FITC and propidium iodide staining based flow cytometry; assay type: functional; summary of the method: as §4
[9] = Cytotoxicity against human NCM460 cells assessed as cell viability at 50 uM incubated for 72 hrs by MTT assay; assay type: cell-based; conditions: read-out: Activity
Summary of the method: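 NCM460 colon cells exposed to compound at 0.1, 1, 2, 5, 10, 20, 30, 40 and 50 μM; viability expressed as percent. Media carried penicillin G, streptomycin and 10% FBS; culture at 37 °C, 5% CO₂.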

HCT-116 [10] = assay: Induction of cell cycle arrest in human HCT116 cells assessed reduction in accumulation at S phase at 5 to 10 uM incubated for 48 hrs by propidium iodide staining based flow cytometry; assay type: functional; summary of the method: as §3
MKN-45 = assay: Antiproliferative activity against human MKN45 cells incubated for 72 hrs by MTT assay; assay type: functional, cell-based; conditions: MKN-45, 72 h; summary of the method: as §1
HCT-116 [11] = assay: Induction of apoptosis in human HCT116 cells assessed as induction of chromatin congregation at 1 to 10 uM incubated for 48 hrs by DAPI staining based fluorescence microscopy; assay type: functional, cell-based; conditions: in the assay text read “Hoechst 33342” for “DAPI”
Summary of the method: (§5)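 After 48 h exposure to 1, 5 or 10 μM, nuclei stained with DAPI (methods name Hoechst 33342). Chromatin condensation and nuclear pyknosis scored by fluorescence microscopy at 400× against untreated cells.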

HCT-116 [12] = assay: Antiproliferative activity against human HCT116 cells incubated for 72 hrs by MTT assay; assay type: functional, cell-based; conditions: HCT-116, 72 h; summary of the method: as §1
HCT-116 [13] = assay: Induction of apoptosis in human HCT116 cells assessed as induction of […] pyknosis at 1 to 10 uM incubated for 48 hrs by DAPI staining based fluorescence microscopy; assay type: functional, cell-based; conditions: in the assay text read “Hoechst 33342” for “DAPI”; summary of the method: as §5
HCT-116 [14] = assay: Induction of morphological changes in human HCT116 cells assessed as induction of slow growth at 1 to 10 uM incubated for 48 hrs by Hoechst 33342 staining based fluorescence microscopy; assay type: functional, cell-based
HCT-116 [15] = assay: Induction of morphological changes in human HCT116 cells assessed as induction of cell distortion at 1 to 10 uM incubated for 48 hrs by Hoechst 33342 staining based fluorescence microscopy; assay type: functional
HCT-116 [16] = assay: Reduction in alpha-tubulin protein expression in human HCT116 cells at 1 to 10 uM incubated for 48 hrs by Western blot analysis; assay type: functional, cell-based
Summary of the method: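 After 48 h treatment, cells lysed in buffer of 100 mM Tris-Cl pH 6.8, 4% SDS, 20% glycerol, 200 mM β-mercaptoethanol, 1 mM PMSF, aprotinin. Lysates spun 12000g for 30 min at 4 °C and protein quantified by BCA. Proteins run on 10% SDS-PAGE, semi-dry transferred to PVDF, probed overnight at 4 °C with anti-α-tubulin 1:1000 and GAPDH 1:1000 loading control, then HRP secondary. ECL detection with densitometry.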

HCT-116 [17] = assay: Induction of apoptosis in human HCT116 cells assessed as early apoptotic cells level at 5 uM incubated for 48 hrs by Annexin V-FITC and propidium iodide staining based flow cytometry; assay type: functional; summary of the method: as §2
HCT-116 [18] = assay: Induction of cell cycle arrest in human HCT116 cells assessed accumulation at G2/M phase at 10 uM incubated for 48 hrs by propidium iodide staining based flow cytometry (reference value: 11.88%); assay type: functional; summary of the method: as §3
A549 = assay: Antiproliferative activity against human A549 cells incubated for 72 hrs by MTT assay; assay type: functional, cell-based; conditions: A549, 72 h; summary of the method: as §1
MDA-MB-231 = assay: Antiproliferative activity against human MDA-MB-231 cells incubated for 72 hrs by MTT assay; assay type: functional, cell-based; conditions: MDA-MB-231, 72 h; summary of the method: as §1

| Compound | MED (Danio rerio) [µM] | IC50 (HepG2) [µM] | IC50 (MKN-45) [µM] | IC50 (HCT-116 [12]) [µM] | IC50 (A549) [µM] | IC50 (MDA-MB-231) [µM] | also measured |
| --- | --- | --- | --- | --- | --- | --- | --- |
| COc1cc(CCc2ccccc2Cl)cc(OC)c1O | 0.62 to 1.25 | 2.19 | 24.5 | 0.25 | 2.13 | 21.1 | Activity (HCT-116 [1]): Dose-dependent effect; Activity (HCT-116 [2]): 37.2%; Activity (HCT-116 [3]): 22.4%; Activity (HCT-116 [4]): Active; Activity (HCT-116 [5]): 18.1%; Activity (HCT-116 [6]): 85.22%; Activity (HCT-116 [7]): 36.9%; Activity (HCT-116 [8]): 24.8%; viability at 72 h, 50 µM [9]: 84.4%; Activity (HCT-116 [10]): Active; Activity (HCT-116 [11]): Active; Activity (HCT-116 [13]): Active; Activity (HCT-116 [14]): Dose-dependent effect; Activity (HCT-116 [15]): Dose-dependent effect; Activity (HCT-116 [16]): Active; Activity (HCT-116 [17]): 34.5%; Activity (HCT-116 [18]): 82.47% |
| COc1cc(CCc2cccc(F)c2)cc(OC)c1O | 15 to 20 | 12.4 | 2.97 | 7.57 | 2.24 | > 25 |  |
| COc1cc(CCc2ccc(OC)c(OC)c2)ccc1O | >50 | 2.27 | 2.06 | 2.69 | 3.64 | 1.64 |  |
| COc1cc(CCc2cccc(Cl)c2Cl)cc(OC)c1O | 5 to 10 | 4.77 | 0.011 | 8.78 | 3.99 | 6.87 |  |
| COc1cc(CCc2ccc(Cl)cc2)cc(OC)c1O | >50 | 8.78 | 0.74 | 0.33 | 22.9 | > 25 |  |
| COc1cc(CCc2ccc(Br)cc2)cc(OC)c1O | 2.5 to 5 | 8.49 | 1.49 | 15.8 | > 25 | > 25 |  |
| COc1cc(CCc2ccccc2F)cc(OC)c1O | 10 to 15 | 1.03 | > 25 | 0.88 | > 25 | 9.22 |  |
| COc1ccc(CCc2ccccc2)cc1OC | >50 | 2.08 | 21.9 | 2.56 | > 25 | > 25 |  |
| COc1ccc(CCc2ccc([N+](=O)[O-])cc2)cc1OC | >50 | 1.6 | 13.7 | 5.97 | > 25 | > 25 |  |
| COc1cc(CCc2ccccn2)cc(OC)c1O | 25 to 50 | 4.84 | 0.66 | 3.06 | > 25 | > 25 |  |
| COc1ccccc1CCc1cc(OC)c(O)c(OC)c1 | 1.25 to 2.5 | 2.48 | 2.48 | 14.5 | 1.74 | > 25 |  |
| COc1cc(CCc2ccncc2)cc(OC)c1O | >50 | 2.17 | 3.81 | 3.74 | > 25 | 6.3 |  |
| COc1ccc(CCc2ccc(F)cc2)cc1OC | >50 | > 25 | 3.98 | 7.89 | > 25 | 0.92 |  |
| COc1ccc(CCc2ccccc2Cl)cc1OC | 20 to 25 | 4.93 | 2.04 | 6.16 | > 25 | > 25 |  |
| Cc1cc(C)c(/C=C2\C(=O)Nc3ccccc32)[nH]1 [SEMAXANIB] | 1.25 to 2.5 |  |  |  |  |  |  |
| COc1cc(CCc2ccc([N+](=O)[O-])cc2)cc(OC)c1O |  | 11 | 15.4 | 3.16 | 9.13 | 8.05 |  |
| COc1cc(CCc2ccc(F)cc2)cc(OC)c1O | >50 | 5.47 | 10.7 | 1.19 | 4.15 | > 25 |  |
| COc1cc(CCc2ccccc2)cc(OC)c1O | 20 to 25 | 7.83 | 1.04 | 0.53 | 10.9 | > 25 |  |
| COc1ccc(CCc2ccc(OC)c(OC)c2)cc1O | 40 to 50 | 4.05 | > 25 | 5.26 | 4.79 | 0.081 |  |
| COc1cc(CCc2ccc(Cl)c(Cl)c2)cc(OC)c1O | 20 to 25 | 16.1 | 20.6 | 1.86 | 13.4 | 2.52 |  |
| COc1cc(CCc2cc(OC)c(O)c(OC)c2)ccc1O [MOSCATILIN] | 2.5 to 5 | 3.76 | 3.51 | 2.29 | 2.1 | 0.082 |  |
| COc1ccc(CCc2ccccn2)cc1OC | >50 | 13.8 | 11.1 | 0.93 | > 25 | 10.5 |  |
| CC(C)=CCC[C@]1(C)C=Cc2c(O)c3c(c(CC=C(C)C)c2O1)O[C@]12C(=C[C@@H]4C[C@H]1C(C)(C)O[C@@]2(C/C=C(/C)C(=O)O)C4=O)C3=O [GAMBOGIC ACID] |  | 2.36 | 4.27 | 3.11 | 1.47 | 1.33 | Activity (HCT-116 [5]): 31.8%; Activity (HCT-116 [8]): 33% |
| COc1cc(CCc2ccc(Cl)cc2Cl)cc(OC)c1O | 5 to 10 | 6.74 | 4.46 | 2.98 | 3.84 | > 25 |  |
| COc1ccc(CCc2ccc(Cl)cc2)cc1OC | >50 | 0.74 | 1.52 | 0.52 | > 25 | 1.25 |  |
